Assay results reported in article PMC3915044 (Integrative biology : quantitative biosciences from nano to …, 2013).
Entries after “also recorded” stand apart in the source; their conditions may differ.

How the values were obtained:
MCF-7 cells = experiment: Subcellular localization by fluorescence microscopy; assay type: cell-based, human; conditions: drug-sensitive MCF-7, 5 µM BMVC
MCF-7/ADR cells [1] = experiment: Flow cytometry of relative fluorescence changes; assay type: cell-based, human; conditions: for relative fluorescence change upon verapamil: 50 µM verapamil (P-glycoprotein inhibition); for relative fluorescence change upon LeuLeuOMe: 0.5 mM LeuLeuOMe
MRC-5 cells [2] = experiment: Subcellular localization by epi-fluorescence/confocal microscopy; assay type: cell-based, human
CL1-0 cells [3] = experiment: Flow cytometry of fluorescence intensity; assay type: cell-based, human
Summary of the method: (§1)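 CL1-0 and MRC-5 cells were loaded with 1 µM carbazole dication for 5 h and exposed to 0, 0.5 or 1 mM lysosomotropic agent. Mean fluorescence was taken at 564–606 nm with 488 nm excitation and expressed as a ratio across treatments; three independent experiments.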

CL1-0 cells [4] = experiment: Subcellular localization by epi-fluorescence/confocal microscopy; assay type: cell-based, human; conditions: for subcellular localization (nucleus versus mitochondria): CL1-0 human lung cancer cells, fluorescence microscopy
normal and cancer cells = experiment: Low temperature; assay type: cell-based; conditions: incubation at 4°C, energy-dependent mechanisms inhibited
Summary of the method: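 Cells were precooled at 4°C for 1 h to block energy-dependent uptake, then incubated with 1 µM test compound for 1 h. Cells were co-stained for 10 min with 1 ng ml−1 Hoechst 33342 (membrane-permeant) or Hoechst 33258 (impermeant) as controls. Imaging was by epi-fluorescence microscopy.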

[5] = tested on: primary human normal foreskin fibroblast cell line (BJ); experiment: Cytoplasmic microinjection; assay type: cell-based; conditions: BJ cells, 5 min after injection
Summary of the method: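 BJ primary foreskin fibroblasts were grown on glass coverslips in EMEM with 10% FBS. At 37°C, the cytoplasm was co-microinjected with 170 µM test compound and 2.5 mg ml−1 Texas Red 70-kDa dextran, which cannot cross nuclear pores. After 5 min incubation, cells were moved to fresh CO2-independent medium and imaged live.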

MCF-7/ADR cells [6] = experiment: Subcellular localization by fluorescence microscopy; assay type: cell-based, human
MRC-5 cells [7] = experiment: Flow cytometry of fluorescence intensity; assay type: cell-based, human; conditions: MRC-5, LeuLeuOMe treatment
Summary of the method: as §1

[8] = Lipophilicity, n-octanol/water partition; assay type: physicochemical
Summary of the method: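 Shake-flask method: n-octanol and water were premixed and left overnight. Test compound was added to the aqueous phase at 500 µM and mixed with an equal volume of n-octanol. Absorbance was measured in each phase, and log P was calculated as log[Ao/Aw].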

MRC-5 cells [9] = experiment: Lysosomal membrane permeabilization; assay type: cell-based, human
CL1-0 cells [10] = experiment: Lysosomal membrane permeabilization; assay type: cell-based, human
normal cells = experiment: Effect of lysosomal pH-raising agents on nuclear fluorescence of BMVC; assay type: cell-based; conditions: agents raise internal pH of lysosomes
MCF-7/ADR cells [11] = experiment: Cytotoxicity of doxorubicin; assay type: cell-based; conditions: Homo sapiens, NCI/ADR-RES, read-out: cytotoxicity IC50

C[n+]1ccc(C=Cc2ccc3[nH]c4ccc(C=Cc5cc[n+](C)cc5)cc4c3c2)cc1.[I-].[I-] [BMVC, 3,6-bis(1-methyl-4-vinylpyridinium) carbazole diiodide]
subcellular localization (MCF-7 cells): released from the lysosomes and entered the nucleus
relative fluorescence change upon verapamil (MCF-7/ADR cells [1]): without affecting BMVC fluorescence
relative fluorescence change upon LeuLeuOMe (MCF-7/ADR cells [1]): more than tenfold
BMVC fluorescence localization after LeuLeuOMe (MRC-5 cells [2]; MRC-5, 5 µM BMVC 24 h then LeuLeuOMe 0.5 mM 1 h): can be detected in the nucleus
nuclear fluorescence in fixed and permeabilized cells (MRC-5 cells [2]; MRC-5 fixed and permeabilized (4% formaldehyde, 0.1% Triton X-100)): strong BMVC fluorescence similar to that in CL1-0 cells
lysosomal retention / co-localization with LysoTracker (MRC-5 cells [2]; MRC-5 normal lung cells, confocal microscopy): colocalized with LysoTracker red but not MitoTracker red
nuclear fluorescence (MRC-5 cells [2]; MRC-5 normal lung cells, fluorescence microscopy): no fluorescence was observed in the nuclei
time-dependent fluorescent intensity (CL1-0 cells [3]; 1 µM BMVC, flow cytometry, CL1-0 compared with MRC-5): significantly higher in CL1-0 than in MRC-5 cells
BMVC fluorescence change after LeuLeuOMe (CL1-0 cells [3]; CL1-0, LeuLeuOMe treatment): small increase in BMVC fluorescence
lysosomal retention / co-localization with LysoTracker (CL1-0 cells [4]; CL1-0 cancer cells, confocal microscopy): partially colocalized with MitoTracker red, but not LysoTracker red
subcellular localization (nucleus versus mitochondria) (CL1-0 cells [4]): strong fluorescent signal was observed in the nuclei; also recorded: localize to the nuclei to a greater extent than the mitochondria
fluorescent signal in cancer cell nuclei upon DNase treatment (CL1-0 cells [4]; fixed CL1-0 cells, DNase): dramatically reduced
fluorescent signal in cancer cell nuclei upon RNase treatment (CL1-0 cells [4]; fixed CL1-0 cells, RNase): moderately reduced
fluorescence detected in cells at 4°C (uptake) (normal and cancer cells): not detected
localization after microinjection into the cytoplasm [5]: rapidly accumulated in the nuclei
nuclear fluorescence upon LeuLeuOMe treatment (MCF-7/ADR cells [6]; MCF-7/ADR, LeuLeuOMe, confocal microscopy): increased nuclear BMVC fluorescence
subcellular localization / lysosomal retention (MCF-7/ADR cells [6]; drug-resistant MCF-7/ADR): localized to the lysosomes; also recorded: retained in the lysosomes
BMVC fluorescence intensity change after LeuLeuOMe (MRC-5 cells [7]): increase in the fluorescence intensity

C[n+]1ccc(/C=C/c2ccc3c(c2)c2cc(/C=C/c4cc[n+](C)cc4)ccc2n3CCOCCOCCOCC[N+]2(C)CCCCC2)cc1.[I-].[I-].[I-] [BMVC-8C3O]
lipophilicity (log P), in words [8]: lower lipophilicity
subcellular localization (nucleus versus mitochondria) (CL1-0 cells [4]): localized to both the nucleus and the mitochondria

CN1CCN(c2ccc3[nH]c(-c4ccc5[nH]c(-c6ccc(O)cc6)nc5c4)nc3c2)CC1 [Hoechst 33258]
fluorescence detected in cells at 4°C (uptake) (normal and cancer cells): not detected

CCOc1ccc(-c2nc3ccc(-c4nc5ccc(N6CCN(C)CC6)cc5[nH]4)cc3[nH]2)cc1 [Hoechst 33342]
fluorescence detected in cells at 4°C (uptake) (normal and cancer cells): readily detected in the cells

COC(=O)[C@H](CC(C)C)NC(=O)[C@@H](N)CC(C)C [LeuLeuOMe, L-leucyl-L-leucine methyl ester]
lysosomal membrane permeabilization (MRC-5 cells [9]): increases lysosomal membrane permeabilization
lysosomal membrane permeabilization (CL1-0 cells [10]): increases lysosomal membrane permeabilization

Cl.N [NH4Cl, ammonium chloride]
effect on nuclear fluorescence of BMVC (normal cells): increased nuclear fluorescence of BMVC

CCN(CC)CCCC(C)Nc1ccnc2cc(Cl)ccc12 (centres unmarked) [chloroquine]
effect on nuclear fluorescence of BMVC (normal cells): increased nuclear fluorescence of BMVC

COc1cccc2c1C(=O)c1c(O)c3c(c(O)c1C2=O)C[C@@](O)(C(=O)CO)C[C@@H]3O[C@H]1C[C@H](N)[C@H](O)[C@H](C)O1 [doxorubicin, reference compound]
relative fluorescence change upon verapamil (MCF-7/ADR cells [1]): increased twofold
relative fluorescence change upon LeuLeuOMe (MCF-7/ADR cells [1]): no difference in doxorubicin fluorescence
IC50 (MCF-7/ADR cells [11]): ≥ 20 µM
